Series [1] can be described thus: Apparent solubility measurement in deionised water. The format is physicochemical. The note with it: 37 °C, thermodynamic from solid. The essentials: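 Excess crystalline test compound or its 1:10 solid dispersion was shaken in deionised water at 50 strokes/min and 37 °C for 24 h, then filtered (0.45 µm). Concentration was measured by HPLC: C18 column, 2% glacial acetic acid:methanol (23:77 v/v) at 1 mL/min, detection at 424 nm. Measured in triplicate.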

A short description of series [2]: Dissolution test in pH 1.2 and pH 6.8 buffers with 0.2% Tween 80. It counts as physicochemical. The note with it: 0.2% Tween 80, 37 °C. The essentials: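 Crystalline compound or solid dispersion, each equivalent to 2 mg test compound, was stirred at 50 rpm and 37 °C in 100 mL phosphate buffer (pH 1.2 or pH 6.8, each with 0.2% Tween 80). Samples were taken at 5, 10, 20, 30, 60, 120, 180, 240 and 300 min, with medium replaced at 37 °C. Samples were filtered (0.45 µm) and analysed by the 424 nm HPLC method.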

Series [3] is described as follows: Particle size analysis of micelles by dynamic light scattering. The format is physicochemical. The note with it: in water, DLS. The essentials:
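Carrier glycoside alone or the solid dispersion powder was dispersed in deionised water and sonicated for 2 min. Volumetric size distribution was measured by dynamic light scattering, and the mean size was taken from 3 replicates.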

For series [4] the following is noted: above the CMC, previous studies; ref [16–18]; cited from earlier work.
For series [5] the following is noted: ref [19], cited from earlier work.

≈ marks a conversion by molar mass, not a printed value.

Take `COc1cc(/C=C/C(=O)CC(=O)/C=C/c2ccc(O)c(OC)c2)ccc1O` [CUR, Curcumin]: in series [1], the solubility at 24 h came out at 0.25 µg/mL (≈ 0.679 µM). Also, the CUR released in series [2] (pH 1.2 buffer, in 300 min) was 22%. Also, in series [2] (pH 6.8 buffer), the “Dissolution rate (in words)” value was “slow dissolution rate”. In addition, the “Micelle size (diameter)” value in series [3] is listed as ~ 154 nm.

In the case of α-Glycosyl Rutin [Rutin-G], in series [4], the Aggregation number is on record as 4.

On to α-Glucosyl Stevia [Stevia-G], for which the Aggregation number in series [4] is listed as 12.

For `COc1cc(C2Oc3cc([C@H]4Oc5cc(O)cc(O)c5C(=O)[C@@H]4O)ccc3OC2CO)ccc1O` (stereo partly drawn) [silybin], the “Fold increment of silybin water solubility by Mog-V” value in series [5] was 2000 fold. Further, the “Water solubility of silybin” value in series [5] (silybin alone) is 1 µg/mL. Moreover, the “Water solubility of silybin with Mog-V” value in series [5] (solid dispersion of silybin in Mog-V dissolved in water) is given as 2000 µg/mL.

The term solubility denotes the concentration that dissolves in the medium under given conditions.

The values are drawn from paper PMC9968502 (International Journal of Nanomedicine, 2023).
